How the values were obtained:
Leishmania donovani [1] = experiment: Leishmanicidal activity against promastigote form of Leishmania donovani MHOM/IN/80/DD8 after 48 hrs by resazurin dye-based fluorometric method; type: functional; conditions: MHOM/IN/80/DD8, 48 h
Procedure, shortened: (§1)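 Promastigotes grown in Schneider's medium with 10% heat-inactivated FBS at 26 °C. 2.5×10^5 parasites/well. DMSO stocks at 100 mg/mL, diluted 1:2 in medium to final 100–0.78 µg/mL. 48 h at 26 °C, then 2.5 mM resazurin (20 µL) for 3 h. Fluorescence read at ex 535/em 590 nm, with growth inhibition corrected for signal-to-noise. Triplicates; IC50 by probit analysis.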

[2] = Selectivity index, ratio of CC50 for mouse J774 cells to IC50 for promastigote form of Leishmania amazonensis MHOM/Br/79/Maria; type: functional
Procedure, shortened: (§2)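 Selectivity index computed as CC50 from the J774 resazurin viability assay divided by IC50 from the matching promastigote or intracellular amastigote resazurin assay.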

[3] = Selectivity index, ratio of CC50 for mouse J774 cells to IC50 for amastigote form of Leishmania amazonensis MHOM/Br/79/Maria infected in mouse J774 cells; type: functional; procedure, shortened: as §2
[4] = Selectivity index, ratio of CC50 for mouse J774 cells to IC50 for amastigote form of Leishmania infantum MCAN/ES/96/BCN150 infected in mouse J774 cells; type: functional; procedure, shortened: as §2
Leishmania infantum [5] = experiment: Leishmanicidal activity against amastigote form of Leishmania infantum MCAN/ES/96/BCN150 infected in mouse J774 cells after 48 hrs by resazurin dye-based fluorometric method; type: functional, cell-based; conditions: MCAN/ES/96/BCN150, J774, 48 h
Procedure, shortened: (§3)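 5×10^4 macrophages in RPMI-1640 infected with 5×10^5 promastigotes. L. infantum infection was 48 h at 37 °C; L. amazonensis was 24 h at 33 °C then 24 h at 37 °C. Free parasites washed off with RPMI-HEPES pH 7.4. Compound at 100–0.78 µg/mL (final), 48 h at 37 °C. Cells lysed with 0.02% SDS, then 3 days at 26 °C in Schneider's medium. Resazurin 3 h, fluorescence read. Triplicates; IC50 by probit analysis.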

Leishmania guyanensis = experiment: Leishmanicidal activity against promastigote form of Leishmania guyanensis 141/93 after 48 hrs by resazurin dye-based fluorometric method; type: functional; conditions: 141/93, 48 h; procedure, shortened: as §1
Leishmania amazonensis [6] = experiment: Leishmanicidal activity against promastigote form of Leishmania amazonensis MHOM/Br/79/Maria after 48 hrs by resazurin dye-based fluorometric method; type: functional; procedure, shortened: as §1
[7] = Selectivity index, ratio of CC50 for mouse J774 cells to IC50 for promastigote form of Leishmania donovani MHOM/IN/80/DD8; type: functional; procedure, shortened: as §2
[8] = Cytotoxicity against mouse J774 cells assessed as reduction of cell viability after 48 hrs by resazurin dye-based fluorometric method; type: toxicity
Procedure, shortened: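 J774 murine macrophages grown in RPMI-1640 with 10% heat-inactivated FBS, penicillin/streptomycin, 37 °C, 5% CO2, and harvested mechanically at pre-confluence. Seeded at 5×10^4 cells/well and allowed to attach 2 h. Compound added at 100–0.78 µg/mL (1:2 series, final), 48 h exposure. Resazurin 2.5 mM (20 µL) then 3 h, fluorescence read. Triplicates. CC50 = 50% viability loss versus untreated.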

Leishmania infantum [9] = experiment: Leishmanicidal activity against promastigote form of Leishmania infantum MCAN/ES/96/BCN150 after 48 hrs by resazurin dye-based fluorometric method; type: functional; conditions: MCAN/ES/96/BCN150, 48 h; procedure, shortened: as §1
[10] = Selectivity index, ratio of CC50 for mouse J774 cells to IC50 for promastigote form of Leishmania guyanensis 141/93; type: functional; procedure, shortened: as §2
[11] = Selectivity index, ratio of CC50 for mouse J774 cells to IC50 for promastigote form of Leishmania infantum MCAN/ES/96/BCN150; type: functional; procedure, shortened: as §2
Leishmania amazonensis [12] = experiment: Leishmanicidal activity against amastigote form of Leishmania amazonensis MHOM/Br/79/Maria infected in mouse J774 cells after 48 hrs by resazurin dye-based fluorometric method; type: functional, cell-based; conditions: J774, 48 h; procedure, shortened: as §3
Leishmania infantum [13] = experiment: Potency index, ratio of miltefosine IC50 to compound IC50 for amastigote form of Leishmania infantum MCAN/ES/96/BCN150 infected in mouse J774 cells; type: functional
Leishmania braziliensis = experiment: Antileishmanial activity against amastigote form of Leishmania braziliensis MHOM/BR/1975/M2904 infected in mouse J774.2 cells after 72 hrs by Giemsa staining-based assay; type: functional, cell-based; conditions: MHOM/BR/75/M2904, J774.2, 72 h
Leishmania infantum [14] = experiment: Antileishmanial activity against amastigote form of Leishmania infantum MCAN/ES/2001/UCM-10 infected in mouse J774.2 cells after 72 hrs by Giemsa staining-based assay; type: functional, cell-based; conditions: MCAN/ES/2001/UCM-10, J774.2, 72 h
Leishmania donovani [15] = experiment: Antileishmanial activity against promastigote form of Leishmania donovani after 48 hrs by Alamar blue assay; type: functional
Procedure, shortened: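 Promastigotes grown at 26 °C in Schneider's insect medium with 10% heat-inactivated FBS and penicillin/streptomycin, seeded at 2.5×10^5/well. Exposed to 1:2 serial dilutions (100–0.78 µg/mL final; DMSO stocks) for 48 h at 26 °C, then 2.5 mM resazurin added for 3 h. Fluorescence read at 535/590 nm; inhibition relative to untreated minus background. Triplicates; IC50 by probit; miltefosine reference.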

| SMILES | IC50 (Leishmania donovani [1]) [µM] | Ratio CC50/IC50 [2] | Ratio CC50/IC50 [3] | Ratio CC50/IC50 [4] | IC50 (Leishmania infantum [5]) [µM] | IC50 (Leishmania guyanensis) [µM] | IC50 (Leishmania amazonensis [6]) [µM] | Ratio CC50/IC50 [7] | CC50 at 48 h [8] [µM] | IC50 (Leishmania infantum [9]) [µM] | Ratio CC50/IC50 [10] | Ratio CC50/IC50 [11] | IC50 (Leishmania amazonensis [12]) [µM] | Ratio IC50 (Leishmania infantum [13]) | IC50 (Leishmania braziliensis) [µM] | IC50 (Leishmania infantum [14]) [µM] | IC50 (Leishmania donovani [15]) [µM] |
| --- | --- | --- | --- | --- | --- | --- | --- | --- | --- | --- | --- | --- | --- | --- | --- | --- | --- |
| CC(C)c1cc2c(cc1[N+](=O)[O-])[C@@]1(C)CCC[C@@](C)(CNC(=O)c3ccccc3)[C@@H]1CC2=O | 5.4 | >16 | >54 | >11 | 17.5 | 38.5 | 12.2 | >37 | > 200 | 23.9 | >5 | >8 | 3.7 | – | – | – | – |
| CC(C)c1ccc2c(c1)C(=O)C[C@H]1[C@](C)(CNC(=O)c3ccccc3)CCC[C@]21C | 4 | >41 | >67 | >80 | 2.5 | 8.6 | 4.9 | >50 | > 200 | 8.7 | >23 | >23 | 3 | 23 | – | – | – |
| CC(C)c1cc2c(cc1[N+](=O)[O-])[C@@]1(C)CCC[C@@](C)(CNC(=O)c3ccccc3)[C@@H]1CC2 | 3.2 | >10 | >57 | >61 | 3.3 | 94.5 | 20.7 | >62 | > 200 | 11.1 | >2 | >18 | 3.5 | 18 | – | – | – |
| CC(=O)NC[C@]1(C)CCC[C@]2(C)c3ccc(C(C)C)cc3CC[C@@H]12 | – | – | – | – | – | – | – | – | 21.6 | – | – | – | – | – | – | – | – |
| CC(C)c1ccc2c(c1)CC[C@H]1[C@](C)(CNC(=O)c3ccccc3)CCC[C@]21C | 2.2 | >54 | >40 | >42 | 4.7 | 20.4 | 3.7 | >90 | > 200 | 3.1 | >10 | >64 | 5 | – | – | – | – |
| COC(=O)C[C@@]1(C)CCC[C@]2(C)c3cc(O)c(C(C)C)cc3CC[C@@H]12 | – | – | – | – | – | – | – | – | – | – | – | – | – | – | 22.3 to 35 | 22.3 to 35 | – |
| CC(=O)NC[C@]1(C)CCC[C@]2(C)c3ccc(C(C)C)cc3C(=O)C[C@@H]12 | – | – | – | – | – | – | – | – | 72.3 | – | – | – | – | – | – | – | – |
| CC(=O)NC[C@]1(C)CCC[C@]2(C)c3ccc(C(C)C)cc3-c3[nH]c4ccc(F)cc4c3[C@@H]12 | 2.8 | 7.2 | – | – | – | – | 4 | 10.3 | 28.8 | 1.5 | – | 19.2 | – | – | – | – | – |
| CC(=O)NC[C@]1(C)CCC[C@]2(C)c3cc([N+](=O)[O-])c(C(C)C)cc3C(=O)C[C@@H]12 | – | – | – | – | – | – | – | – | 39.2 | – | – | – | – | – | – | – | – |
| COC(=O)C[C@]1(C)CCC[C@]2(C)c3cc(O)c(C(C)C)cc3CC[C@@H]12 | – | – | – | – | – | – | – | – | – | – | – | – | – | – | 22.3 to 35 | 22.3 to 35 | – |
| CC(=O)NC[C@]1(C)CCC[C@]2(C)c3cc([N+](=O)[O-])c(C(C)C)cc3CC[C@@H]12 | – | – | – | – | – | – | – | – | 13.7 | – | – | – | – | – | – | – | – |
| CC(C)c1ccc2c(c1)CC[C@H]1[C@](C)(CN)CCC[C@]21C | – | – | – | – | – | – | – | – | 14.5 | – | – | – | – | – | – | – | – |
| CC(C)c1cc2c(cc1O)[C@@]1(C)CCCC(C)(C)[C@@H]1CC2 [FERRUGINOL] | – | – | – | – | – | – | – | – | – | – | – | – | – | – | – | – | 12.2 |
| CCCCCCCCCCCCCCCCOP(=O)([O-])OCC[N+](C)(C)C [MILTEFOSINE] | 0.15 | 2.9 | 8.2 | 2.3 | 58.1 | 18.2 | 47.7 | 909 | 136 | 3.4 | 7.5 | 40.1 | 16.5 | – | – | – | – |

From ChEMBL document CHEMBL3856220, “Synthesis and antileishmanial activity of C7- and C12-functionalized dehydroabietylamine derivatives” (Eur J Med Chem, 2016)
